Reference: paper PMC11541586 (Communications Biology, 2024)

How the values were obtained:
human LPA1 = human LPA1 (Homo sapiens, UniProt Q92633); experiment: NanoBiT-G-protein dissociation assay; type: cell-based
Procedure, shortened: (§1)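 Human LPA1 (N-terminal FLAG-tagged, wild type or point mutant) is co-transfected into HEK293T cells with LgBiT-Gαi1, untagged Gβ1 and SmBiT-Gγ2 C68S. After 1 d, cells are resuspended in HBSS with 0.01% fatty-acid-free BSA and loaded with coelenterazine for 2 h.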

human LPA1 W210A mutant = human LPA1 W210A mutant (Homo sapiens, UniProt Q92633, W210A); experiment: NanoBiT-G-protein dissociation assay, LPA1 W210A mutant; type: cell-based
Procedure, shortened: as §1

human LPA1 W271F mutant = human LPA1 W271F mutant (Homo sapiens, UniProt Q92633, W271F); experiment: NanoBiT-G-protein dissociation assay, LPA1 W271F mutant; type: cell-based
Procedure, shortened: as §1

human LPA1 L278A mutant = human LPA1 L278A mutant (Homo sapiens, UniProt Q92633, L278A); experiment: NanoBiT-G-protein dissociation assay, LPA1 L278A mutant; type: cell-based
Procedure, shortened: as §1

CNRs = experiment: NanoBiT-G-protein dissociation assay for CNRs; type: cell-based, human
FFAR4 = molecular target: T1, FFAR4 (Homo sapiens, UniProt Q5NUL3); experiment: NanoBiT-G-protein dissociation assay for FFAR4; type: cell-based; details: FFAR4 (b17 prints FFARs)
T1 sequence (Q5NUL3 1-361): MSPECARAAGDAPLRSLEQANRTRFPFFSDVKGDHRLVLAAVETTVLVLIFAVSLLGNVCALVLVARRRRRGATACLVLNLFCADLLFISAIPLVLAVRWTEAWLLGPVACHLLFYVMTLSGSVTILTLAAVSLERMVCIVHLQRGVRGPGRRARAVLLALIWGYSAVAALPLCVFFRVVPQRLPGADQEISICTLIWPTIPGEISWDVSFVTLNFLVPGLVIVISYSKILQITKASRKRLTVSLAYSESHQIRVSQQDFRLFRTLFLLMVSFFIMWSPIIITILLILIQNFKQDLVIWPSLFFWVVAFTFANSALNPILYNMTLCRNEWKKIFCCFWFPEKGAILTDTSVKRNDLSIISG

Chain of human LPA1 (Q92633 whole entry): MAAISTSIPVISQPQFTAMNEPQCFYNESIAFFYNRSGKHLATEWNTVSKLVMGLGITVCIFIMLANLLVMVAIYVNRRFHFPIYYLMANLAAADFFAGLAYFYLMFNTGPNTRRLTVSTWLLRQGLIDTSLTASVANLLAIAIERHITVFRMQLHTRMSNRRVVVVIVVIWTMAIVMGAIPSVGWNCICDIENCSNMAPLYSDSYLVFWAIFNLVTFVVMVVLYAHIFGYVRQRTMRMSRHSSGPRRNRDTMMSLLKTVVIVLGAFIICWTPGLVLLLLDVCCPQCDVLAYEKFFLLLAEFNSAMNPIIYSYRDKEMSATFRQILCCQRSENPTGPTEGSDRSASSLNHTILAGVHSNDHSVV
Chain of human LPA1 L278A mutant (Q92633 whole entry L278A): as the sequence (Q92633 whole entry) above, with L278A counted along it
Chain of human LPA1 W271F mutant (Q92633 whole entry W271F): as the sequence (Q92633 whole entry) above, with W271F counted along it
Chain of human LPA1 W210A mutant (Q92633 whole entry W210A): as the sequence (Q92633 whole entry) above, with W210A counted along it

EC50 (human LPA1; EC50, WT LPA1): 0.95 nM | Emax relative to LPA (human LPA1; compared with LPA): 1.5 fold | agonistic activity (EC50) relative to LPA (human LPA1; compared with LPA): 20 fold | response of mutant compared with wild type (human LPA1 W210A mutant): responsive | response of mutant compared with wild type (human LPA1 W271F mutant): reduction in response | response of mutant compared with wild type (human LPA1 L278A mutant): reduced the activity | effect on receptor (FFAR4): no activity
SMILES: CCc1oc2c([C@H](CO)N(CC)CC)cccc2c1C [CpY, (2R)-2-(diethylamino)-2-(2-ethyl-3-methyl-benzofuran-7-yl)ethanol]
effect on receptor (CNRs): no activity
